Data from PubChem BioAssay AID1800 (The Scripps Research Institute Molecular Screening Center, 2009).
Among all 290,000 compounds or so, about 1,600 (0.55%) were called active. This is one part of a sample in which actives are shown more often than they occur. A number with no mark means an inactive call.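 The calls were made as follows: active = inhibition above the mean of all tested compounds plus 3 SD, set per campaign (cut at about 35% in these data); inactive = the rest.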

These molecules were tested on Hepatitis C virus NS3 helicase (assay: HCV NS3 DNA unwinding blockers – biochemical, Cy5 molecular beacon fluorescence, primary screen (AID 1800)). Conditions: at 10.9 µM, hits give high values.
In short: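 Material: hepatitis C virus NS3 helicase domain fragment enzyme; measured by: Cy5 fluorescence, 0 and 60 min reads; control set: DMSO and thioflavine S; incubation: 60 min unwinding reaction at 25 °C after ATP addition; read-out basis: % inhibition from 60/0 min fluorescence ratio, DMSO 0%, thioflavine S 100%; repeats: singlicate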

SMILES	inhibition
Cc1cc(C(=O)COC(=O)CNC(=O)c2ccc(F)cc2)c(C)n1Cc1ccco1	10%
COc1cc(NS(=O)(=O)c2ccc(NC(=S)NC(=O)c3ccccc3)cc2)nc(OC)n1	11%
CS(=O)(=O)N1CCc2cc(C(=O)Nc3ccccc3Br)ccc21	5.96%
CCc1ccc(NC(=O)Nc2ccncc2)cc1	-8.08%
COc1ccc(NC(=O)CN2C(=O)CSc3ccc(S(=O)(=O)N4CCC(C)CC4)cc32)cc1	-2.68%
CCOC(=O)c1c(-c2ccccc2)oc2cc(Br)c(O)c(C=O)c12	63.8% (active)
Cc1cccc(N2CCN(C(=O)CCS(=O)(=O)c3ccc4c(c3)NC(=O)C(C)S4)CC2)c1C (centres undefined)	-0.36%
Cc1ccc(-c2ccc(/C=N/NC(=O)CN3CCOCC3)o2)cc1[N+](=O)[O-]	6.31%
CCc1nnc(NC(=O)/C=C/c2ccc(C)o2)s1	8.82%
CCOC(=O)C1=C(O)/C(=C/c2ccc(OCC(=O)Nc3ccc(C)cc3)cc2)N=C1C	8.39%
O=c1c(-c2cccc(Cl)c2)c[nH]n1-c1ccccc1	4.7%
Cc1ccc(C(=O)COC(=O)CCN2C(=O)C3C4CCC(C4)C3C2=O)cc1C (centres undefined)	19.3%
CCOC(=O)c1nnn(-c2nonc2OC)c1-c1ccccc1	5.43%
Cc1ccc(S(=O)(=O)N/N=C\c2cc3c(cc2[N+](=O)[O-])OCO3)cc1	54.2% (active)
CC(NS(=O)(=O)c1ccc(OCC(=O)N2CCCC2)cc1)c1ccccc1 (centres undefined)	-5.83%
CSc1ccccc1OCc1cc(C(=O)N(C)CCc2c(C)n[nH]c2C)no1	11.5%
COc1ccc(C2/C(=C(/O)c3ccccc3)C(=O)C(=O)N2C)c(OC)c1 (centres undefined)	3.37%
Cc1cccc(N=C2NC(=O)/C(=C/c3cn(C)c4ccccc34)S2)c1	-2.21%
O=[N+]([O-])c1cc(Cl)cc(/C=N/NC(=S)Nc2cc(S(=O)(=O)N3CCOCC3)ccc2Cl)c1O	40.4% (active)
COc1ccc(/C=N/OCc2ccccc2C#N)c(OC)c1	-11.6%
CN(C)c1ccnc2sc3c(=O)n(-c4ccc(Cl)cc4)cnc3c12	3.7%
Cc1cc(N2C(=O)C(=O)/C(=C(/O)c3ccc(Cl)cc3)C2c2cccc(Br)c2)no1 (centres undefined)	24.4%

SMILES	inhibition
Cc1cc(C)c2nc(-c3ccco3)cc(C(=O)O)c2c1	37.2% (active)
O=C(Nc1ccccc1)C1CCN(C(=O)c2ccc(Br)cc2)CC1	-8.93%
Cn1ncc2c(N3CCCCC3)nc(NCCCO)nc21	5.11%
COc1ccc(C2C3=C(CCCC3=O)N(CC(=O)O)C3=C2C(=O)CCC3)cc1	2.66%
COCCN1CCn2c(nc3cc(NS(C)(=O)=O)ccc32)C1	-2.65%
O=C1OC(c2ccc(Cl)cc2)=N/C1=C\c1cccnc1	5.47%
S=C(NCCc1ccccc1)N1CCCCC1	40.9% (active)
CCOC(=O)C1=C(O)/C(=C/c2cc(C)n(-c3ccccc3)c2C)N=C1C	46.3% (active)
COc1cc(NC(=O)CCS(=O)(=O)c2ccc3c(c2)oc(=O)n3C)cc(OC)c1	3.01%
CS(=O)(=O)C1=NN2C(=N)/C(=C\c3ccc(OCCOc4ccccc4)cc3)C(=O)N=C2S1	7.31%
COc1ccccc1C1/C(=C(/O)c2ccc(OC(C)C)cc2)C(=O)C(=O)N1c1cc(C)on1 (centres undefined)	43.1% (active)
COc1cc(C(=O)Nc2oc(-c3ccccc3)c(-c3ccccc3)c2C#N)cc(OC)c1OC	-0.57%
NS(=O)(=O)c1ccc(-c2ccc(/C=C3\SC(=O)NC3=O)o2)cc1	60.5% (active)
CC(=O)C1=C(O)C(=O)N(c2ccc(Br)cc2)C1c1ccc([N+](=O)[O-])cc1 (centres undefined)	36% (active)
COc1ccc(/C=C(/NC(=O)c2ccccc2)C(=O)Nc2cccc(C(=O)O)c2)cc1	3.56%
CC(=O)N(C)c1ccc(NC(=O)C(F)(F)F)cc1	-2.62%
O=C1CC(N2CCN(c3ccc(F)cc3)CC2)C(=O)N1c1ccccc1 (centres undefined)	-13.4%
CCSc1nsc(NC(=O)Nc2cccc(C(C)=O)c2)n1	38.8% (active)
O=C(N/N=C/c1ccc([N+](=O)[O-])o1)c1cn(-c2ccccc2)nc1-c1ccc(F)cc1	37% (active)
Cc1nc2ccccc2c(=O)n1NC(=O)c1ccc(Cl)c([N+](=O)[O-])c1	-12.7%
COc1cccc(CNC(=O)c2nnn(CC(=O)Nc3cc(C)ccc3C)c2N)c1	8.19%
Cc1ccc2nc(N3C(=O)C(O)=C(C(=O)c4ccco4)C3c3cccc(O)c3)sc2c1 (centres undefined)	25.4%

SMILES	inhibition
Cc1ccc(C(=O)/C=C/Nc2ccc(S(=O)(=O)Nc3onc(C)c3C)cc2)cc1	23.3%
O=C1NN(c2ccccc2)C(=O)/C1=C/c1ccc(-c2cccc(C(=O)O)c2)o1	54.3% (active)
O=C(N/N=C/c1ccco1)c1ccc(NC(=O)C2CC2)cc1	2.86%
COC(=O)c1ccccc1NC(=O)C1CCN(C(=O)N2CCOc3ccccc32)CC1	-12.1%
Cc1[nH]n(-c2cccc(Cl)c2)c(=O)c1-c1ccc(Cl)cc1	1.96%
O=C(Oc1ccc(F)cc1)N1CCOCC1	4.09%
CCOc1ccc(CN2CCNC(=O)C2CC(=O)NCCCC2CCCC2)cc1 (centres undefined)	-18.7%
COc1ccc(C)cc1N(CC(=O)N1CCCC1)S(=O)(=O)c1ccccc1	21%
Cc1cccc(N2CCN(C(C)C(=O)N3CCc4ccccc43)CC2)c1C (centres undefined)	-14.8%
Cc1cccc(N(C)C(=O)c2cc(S(=O)(=O)N3CCCCC3)c[nH]2)c1	-16.4%
Cc1ccc(N2NC(=O)/C(=C/C=C/c3ccco3)C2=O)cc1C	31.6%
O=Cc1c(NCCc2cccc(F)c2)c2ccccc2[nH]c1=O	0.14%
Cc1ccc(N=Cc2c(O)cc(C)oc2=O)c(C)c1	-4.71%
CCC(C(=O)OC)n1cnc2c(oc3ccccc32)c1=O (centres undefined)	-6.44%
COc1ccc(-c2ocnc2C(=O)Nc2ccc3c(c2)CCC3)cc1	-14.4%
C=CCOc1ccc(/C=C2/C(=O)ON=C2C)cc1OCC	16.9%
Cc1ccc(S(=O)(=O)NCC(=O)N(CC(=O)NCC2CCCO2)c2cccc(F)c2)cc1 (centres undefined)	-2.87%
Cc1ccc(-n2nc3c(=O)n(C(C)C(=O)NCc4ccc5c(c4)OCO5)nc(C)c3c2C)cc1 (centres undefined)	4.33%
COc1cccc(NC(=O)CSc2nnc(Cc3ccc(OC)c(OC)c3)o2)c1	-10.1%
Cc1cccc(CCNS(=O)(=O)c2ccc3c(c2)NC(=O)CO3)c1	-2.06%
